Screens (PubChem)
Shown are actives, neighbours in structure and some others; about 5.9% of the full set was active somewhere.
GASC1 inh: inhibitors of GASC-1 (KDM4C) histone demethylase, primary screen, biochemical, single concentration HTS | Lysine-specific demethylase 4C (Homo sapiens), Q9H3R0 | GST-KDM4C 2-372, H3K9me3 peptide, LANCE TR-FRET | inhibition, % at 12.5 µM | hit rate 0.15% among 96,000 | AID 720574, 2013;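 active = mean replicate inhibition above about 25%, with at least 55% of replicates also reaching it, limit read from the data, passing the limit was not always enough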
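System: N-terminal GST-fused human GASC-1 (KDM4C) fragment, residues 2-372 / Amount: 10 nM GST-KDM4C in enzyme reaction / Also added: H3K9me3 peptide with Fe(II)/2OG / Times: 30 min demethylation and 1 h detection at room temperature / Signal: LANCE TR-FRET / Read-out basis: Fall in 671/618 emission ratio as inhibition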
IDH1 mut inh: inhibitors of IDH1 R132H reductase, primary screen, biochemical, plate reader, single point | diaphorase/resazurin fluorescence, 60 min | inhibition, % at 10 µM | hit rate 0.18% among 70,000 | AID 624101, 2012; in the data active = inhibition above about 34%;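 also: 0% = DMSO and 100% = no enzyme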
Target sequence (O75874 whole entry R132H): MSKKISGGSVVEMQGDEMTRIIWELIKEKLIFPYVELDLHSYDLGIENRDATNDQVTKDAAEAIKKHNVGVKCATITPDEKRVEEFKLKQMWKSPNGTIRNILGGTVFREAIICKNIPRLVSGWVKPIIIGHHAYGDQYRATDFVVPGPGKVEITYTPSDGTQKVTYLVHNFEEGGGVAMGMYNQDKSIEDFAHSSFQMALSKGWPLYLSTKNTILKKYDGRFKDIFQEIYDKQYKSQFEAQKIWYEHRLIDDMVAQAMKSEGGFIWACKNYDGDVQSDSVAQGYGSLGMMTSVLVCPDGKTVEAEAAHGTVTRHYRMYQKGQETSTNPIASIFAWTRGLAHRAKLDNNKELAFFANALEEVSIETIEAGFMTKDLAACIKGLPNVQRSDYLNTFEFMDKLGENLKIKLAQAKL
Pf Dd2 inh: P. falciparum Dd2 growth inhibitors, primary screen, SYBR Green fluorescence, single dose replicates. AID 1159554, 2015. hit rate 2.3% among 94,000. 72 h; active compounds read low. activity change, % at 10 µM; in the data active = activity change below about -80%
T cruzi growth: T. cruzi intracellular proliferation inhibitors, primary screen, cell-based, beta-gal Tulahuen parasites, NIH3T3 host, luminescence; T. cruzi beta-gal in NIH3T3, GalScreen luminescence, 90 h; inhibition, % at 8.34 µM; hit rate 5.9% among 77,000; AID 624255, 2012;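 active = mean inhibition above about 93%, with at least 55% of replicates each passing it, limit read from the data, passing the limit was not always enough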
Numbers without * were called inactive; nt = not tested or not shown; ! = a repeat was not active.

SMILES | GASC1 inh | IDH1 mut inh | Pf Dd2 inh | T cruzi growth
CCc1c(O)cc(OC)c2c1O[C@H](C)CC2=O | nt | 0.2 | nt | nt
COCCNC(=O)C[C@H]1C[C@@H]2c3cc(N(C)C)ccc3O[C@@H]2[C@@H](CO)O1 | 46.2* | -13.2 | 30.3 | nt
C[C@H](CO)N1C[C@H](C)[C@H](CN(C)Cc2ccc(C(=O)Nc3ccccc3N)cc2)Oc2c(NS(=O)(=O)c3ccc(Cl)cc3)cccc2C1=O | 0.4 | -0.3 | -88.8* | nt
C/C=C/c1ccc(C2[C@H]3CNC[C@@H]2N3Cc2cc(F)ccc2F)cc1 (stereo not given in full) | 2.6 | nt | -84.4*! | nt
COc1ccc2c3c([nH]c2c1)[C@@H](CO)N(Cc1cccnc1)CC31CCN(C(=O)c2cccnc2)CC1 | -0.3 | nt | -15.5 | nt
O=C(C1CCCCC1)N1C[C@H]2[C@@H](c3ccccc31)[C@H](CO)N2Cc1ccccc1Cl | 5.7 | nt | -16.1 | 47.5
C[C@@H]1CCCCO[C@H](CN(C)C(=O)Nc2cccc3ccccc23)[C@H](C)CN([C@@H](C)CO)C(=O)c2cc(NC(=O)Nc3cccc4ccccc34)ccc2O1 | 0.1 | nt | -21.5 | 38.4
CCCN(C)C[C@@H]1Oc2cc(C#Cc3cccnc3)ccc2S(=O)(=O)N([C@@H](C)CO)C[C@H]1C | -1.8 | 2.0 | -88.6* | 61.5
C/C=C/c1ccc2c(c1)O[C@H](CN(C)CCC)[C@H](C)CN([C@H](C)CO)S2(=O)=O | 42.7* | 83.9* | -15.0 | 39.7
CC(C)CC#Cc1ccc2c(c1)O[C@H](CN(C)C(=O)Cc1cccnc1)[C@@H](C)CN([C@@H](C)CO)S2(=O)=O | 3.0 | 54.3* | -22.3 | nt
Cc1ccc(N(CC(=O)Nc2ccccc2-c2ccccc2)S(C)(=O)=O)cc1C | nt | -0.3 | nt | nt
C[C@@H]1CN([C@H](C)CO)S(=O)(=O)c2ccc(C#CC3CCCCC3)cc2O[C@@H]1CN(C)C | -1.1 | -0.3 | -81.1* | 50.5
C[C@@H]1CN([C@H](C)CO)C(=O)c2cc(NC(=O)Nc3ccccc3)ccc2O[C@@H](C)CCCCO[C@@H]1CN(C)Cc1ccccc1 | -0.7 | 1.5 | -82.1* | nt
C/C=C/c1ccc(C2[C@@H]3CN(C(=O)Nc4ccc(C(F)(F)F)cc4)C[C@H]2N3)cc1 (stereo not given in full) | 0.6 | nt | -81.5*! | nt
CN1[C@H](C(=O)NCc2ccccc2F)[C@@H](CO)[C@@H]2Cn3c(ccc(C4=CCCC4)c3=O)[C@@H]21 | 2.1 | nt | nt | 57.7
C[C@@H]1CCCCO[C@H](CN(C)Cc2ccccc2)[C@@H](C)CN([C@@H](C)CO)C(=O)c2cc(NC(=O)CCCCCC(=O)Nc3ccccc3N)ccc2O1 | 0.9 | nt | -79.7 | 95.0
C[C@@H]1CN([C@H](C)CO)C(=O)c2cc(NC(=O)Nc3ccc(C(F)(F)F)cc3)ccc2O[C@@H](C)CCCCO[C@@H]1CN(C)C(=O)c1ccccc1 | 0.0 | nt | -68.5 | 72.4
Nc1ncnc2c1[nH]c(=S)n2CCOc1cccc2ccccc12 | nt | 0.7 | nt | nt
COc1ccc(S(=O)(=O)Nc2ccc3c(c2)C(=O)N([C@H](C)CO)C[C@@H](C)[C@H](CN(C)Cc2ccc(Cl)c(Cl)c2)OCCCC[C@H](C)O3)cc1 | 0.2 | nt | -84.3* | 11.8
C[C@H]1CN([C@@H](C)CO)C(=O)Cc2cc(NC(=O)C3CCCCC3)ccc2O[C@@H]1CN(C)Cc1ccc(C(=O)Nc2ccccc2N)cc1 | -0.9 | 0.2 | -87.7* | nt
C[C@@H]1CN([C@H](C)CO)C(=O)c2cccc(NS(=O)(=O)c3ccc(Cl)cc3)c2O[C@@H]1CN(C)Cc1ccc(C(=O)Nc2ccccc2N)cc1 | -3.1 | 0.0 | -87.4* | 93.2
CCC(=O)N1CCC2(CC1)CN(CC1CCCCC1)[C@H](CO)c1c2c2ccc(OC)cc2n1C | nt | nt | 41.7 | nt
O=C(Nc1ccccc1[N+](=O)[O-])c1cccc(S(=O)(=O)Nc2ccc(Br)cc2)c1 | nt | -0.3 | nt | nt
C[C@@H]1CN([C@H](C)CO)C(=O)c2cccc(NC(=O)Nc3cccc4ccccc34)c2O[C@@H]1CN(C)C(=O)Nc1ccc2c(c1)OCO2 | -0.3 | nt | -82.8* | 79.5
Cc1noc(C)c1S(=O)(=O)Nc1ccc2c(c1)C(=O)N([C@H](C)CO)C[C@H](C)[C@H](CN(C)Cc1ccc(C(=O)Nc3ccccc3N)cc1)OCCCC[C@@H](C)O2 | 20.8 | nt | -85.7* | nt
SMILES | GASC1 inh | IDH1 mut inh | Pf Dd2 inh | T cruzi growth
COc1ccc2c3c(n(C)c2c1)[C@H](CO)N(C(=O)Nc1ccc(F)cc1)CC31CCN(Cc2cccnc2)CC1 | -0.3 | nt | -90.4* | nt
FC(F)(F)c1cccc(CN2[C@@H]3CNC[C@H]2[C@@H]3c2ccc(-c3cccnc3)cc2)c1 | -0.1 | nt | -84.2* | nt
O=C(O)c1ccc(Cl)c(S(=O)(=O)N2CCCC2C(=O)O)c1 (stereo not given) | nt | 0.4 | nt | nt
COc1ccccc1NC(=O)N1CCCCN2[C@H](C1)[C@@H](c1ccc(-c3cccc(F)c3)cc1)[C@@H]2CO | -2.0 | nt | -57.9 | 58.8
O=C(OCC1OC(Oc2ccc(O)cc2COC(=O)C2(O)C(O)CCC(=O)C2O)C(O)C(O)C1O)c1ccccc1 (stereo not given) | nt | 36.1* | nt | nt
Cc1noc(C)c1NC(=O)Nc1ccc2c(c1)C(=O)N([C@H](C)CO)C[C@@H](C)[C@H](CN(C)Cc1ccc(Cl)c(Cl)c1)OCCCC[C@H](C)O2 | -0.2 | nt | -85.6* | 75.9
COc1cc(CN2C[C@@H]3N[C@H](C2)C3c2ccc(/C=C/c3ccccc3)cc2)cc(OC)c1 (stereo not given in full) | -0.3 | nt | -88.3*! | nt
C[C@@H]1CN([C@H](C)CO)C(=O)c2cccc(NC(=O)NC3CCCCC3)c2O[C@@H]1CN(C)Cc1ccc(C(=O)Nc2ccccc2N)cc1 | -0.2 | nt | -83.8* | 76.7
OC[C@@H]1[C@H](c2ccc(-c3ccc(F)cc3)cc2)[C@@H](CNC2CCCC2)N1CCC(F)(F)F | -0.7 | nt | -96.6* | nt
COc1ccc(NC(=O)CSc2n[nH]c(-c3ccncc3)n2)cc1 | nt | -0.2 | nt | nt
O=C(Cn1nc(C(F)(F)F)c2c1CCCCC2)Nc1ccc(S(=O)(=O)N2CCCC2)cc1 | nt | 0.1 | nt | nt
Cc1ccc(S(=O)(=O)Nc2cccc3c2O[C@H](CN(C)Cc2ccc(C(=O)Nc4ccccc4N)cc2)[C@@H](C)CN([C@@H](C)CO)C3=O)cc1 | -0.3 | 0.2 | -73.9 | nt
O=C(CSc1n[nH]c(-c2ccc(Cl)cc2Cl)n1)Nc1cccc2ccccc12 | nt | 0.2 | nt | nt
C[C@H](CO)N1C[C@H](C)[C@@H](CN(C)C(=O)c2ccccc2)Oc2cc(C3=CCCC3)ccc2S1(=O)=O | 1.9 | -0.1 | -41.8 | 83.1
COc1cccc(NC(=O)N[C@@H]2C=C[C@@H](CC(=O)N3CCCCC3)O[C@@H]2CO)c1 | 34.0* | nt | -0.8 | nt
COc1ccc2c3c([nH]c2c1)[C@H](CO)N(Cc1cccnc1)CC31CCN(C(=O)CN(C)C)CC1 | 0.2 | nt | -86.0* | nt
C[C@H](CO)N1C[C@H](C)[C@H](CN(C)S(=O)(=O)c2ccccc2)Oc2c(NC(=O)Nc3cccc4ccccc34)cccc2C1=O | 1.6 | -0.2 | 3.5 | nt
C[C@@H]1CN([C@@H](C)CO)C(=O)c2cc(C#Cc3cccc(F)c3)cnc2O[C@@H]1CN(C)C(=O)C1CCCCC1 | 0.2 | 0.1 | -85.8* | 121.7
